Published values gathered from unrelated publications.
Protocols differ between the studies behind these lines.
Observed: cell growth or viability

SMILES | cell line | assay | setting | measurement | value
COc1cc2nc(N3CCN(C(=O)C4COc5ccccc5O4)CC3)nc(N)c2cc1OC (stereo not drawn) | C6661 | MTT | 48 h | IC50 | 54.3 µM
C=CC(=O)N1CCN(c2nc(=O)n(-c3c(C)ccnc3C(C)C)c3nc(-c4c(O)cccc4F)c(F)cc23)[C@@H](C)C1 | NCI-H1573 | ATP luminescence |  | IC50 | > 10 µM
Cc1c(C(=O)O)ccc2c3n(nc12)[C@@H]1[C@H](C3)N(CC2CC2)[C@@]2(C(=O)Nc3cc(Cl)ccc32)[C@H]1c1cccc(Cl)c1F | Rh18 | resazurin |  | GI50 | 0.005 µM
O=C(O)c1ccccc1Nc1cccc(C(F)(F)F)c1 | NCI-H23 | SRB | 48 h | GI50 | > 30 µM
CO[C@]12C[C@@H](COC(=O)c3cncc(Br)c3)CN(C)[C@@H]1Cc1cn(C)c3cccc2c13 | C6661 | MTT | 48 h | IC50 | 82.6 µM
C=C(F)C(=O)N1CCN(c2nc(OC[C@@H]3CCCN3C)nc3c2CCN(c2cccc4cccc(Cl)c24)C3)C[C@@H]1CC#N | NCI-H23 | ATP luminescence | 3D culture | IC50 | 0.0113 µM
Cc1noc2c1-c1ccccc1C(c1ccc(Cl)cc1)=N[C@H]2CC(N)=O | KG-1 | ATP luminescence | 72 h | IC50 | 0.52 µM
C=CC(=O)NC1CCN(c2ncc3ncnc(Nc4ccc(Oc5ccc6c(c5)ncn6C)c(C)c4)c3n2)CC1 | SW1573 |  |  | EC50 | 0.079 µM
C=CC(=O)c1cccnc1Nc1cccc(C(F)(F)F)c1 | NCI-H23 | SRB | 48 h | GI50 | 14.2 µM
